# Data published in ChEMBL document CHEMBL1139352, “Synthesis and evaluation of novel inhibitors of Pim-1 and Pim-2 protein kinases” (J Med Chem, 2009).
# Key:
# [1] = biological target: Inhibitor of nuclear factor kappa-B kinase subunit beta (Homo sapiens) (UniProt O14920); assay: Inhibition of IKK-beta at 5 uM
# [2] = biological target: Serine/threonine-protein kinase PLK1 (Homo sapiens) (UniProt P53350); assay: Inhibition of PLK1 at 5 uM
# [3] = test system: Mus musculus; assay: Toxicity in Swiss Webster mouse assessed as creatinine level at 10 mg/kg, ip daily for 7 days measured after 7 days; type: organism-based; design: dose 10 mg/kg, route intraperitoneal; details: in vivo, 168 h
# [4] = biological target: Cyclin-dependent kinase 2 (Homo sapiens) (UniProt P24941); assay: Inhibition of CDK2 at 5 uM
# [5] = biological target: Mitogen-activated protein kinase 3 (Homo sapiens) (UniProt P27361); assay: Inhibition of Erk1 at 5 uM
# [6] = biological target: Interleukin-1 receptor-associated kinase 4 (Homo sapiens) (UniProt Q9NWZ3); assay: Inhibition of IRAK4 at 5 uM
# [7] = biological target: Cytoplasmic tyrosine-protein kinase BMX (Homo sapiens) (UniProt P51813); assay: Inhibition of BMX at 5 uM
# [8] = test system: Mus musculus; assay: Toxicity in Swiss Webster mouse assessed as alanine aminotransferase level at 50 mg/kg, ip daily for 7 days measured after 7 days; type: organism-based; design: dose 50 mg/kg, route intraperitoneal; details: in vivo, 168 h
# [9] = test system: Mus musculus; assay: Toxicity in Swiss Webster mouse assessed as granulocyte count at 50 mg/kg, ip daily for 7 days measured after 7 days; type: organism-based; design: dose 50 mg/kg, route intraperitoneal; details: in vivo, 168 h
# [10] = biological target: MAP kinase-activated protein kinase 2 (Homo sapiens) (UniProt P49137); assay: Inhibition of MAPKAPK2 at 5 uM
# [11] = biological target: Protein kinase C zeta type (Homo sapiens) (UniProt Q05513); assay: Inhibition of PKCzeta at 5 uM
# [12] = biological target: Fibroblast growth factor receptor 1 (Homo sapiens) (UniProt P11362); assay: Inhibition of FGFR1 at 5 uM
# [13] = biological target: 5'-AMP-activated protein kinase subunit beta-1 (Homo sapiens) (UniProt Q9Y478); assay: Inhibition of AMPK at 5 uM
# [14] = test system: Mus musculus; assay: Toxicity in Swiss Webster mouse assessed as hemoglobin level at 50 mg/kg, ip daily for 7 days measured after 7 days; type: organism-based; design: dose 50 mg/kg, route intraperitoneal; details: in vivo, 168 h
# [15] = biological target: Tyrosine-protein kinase ABL1 (Homo sapiens) (UniProt P00519); assay: Inhibition of ABL at 5 uM
# [16] = test system: Mus musculus; assay: Toxicity in Swiss Webster mouse assessed as lymphocyte count at 3 mg/kg, ip daily for 7 days measured after 7 days; type: organism-based; design: dose 3 mg/kg, route intraperitoneal; details: in vivo, 168 h
# [17] = test system: Mus musculus; assay: Toxicity in Swiss Webster mouse assessed as phosphate level at 3 mg/kg, ip daily for 7 days measured after 7 days; type: organism-based; design: dose 3 mg/kg, route intraperitoneal; details: in vivo, 168 h
# [18] = biological target: Tyrosine-protein kinase SYK (Homo sapiens) (UniProt P43405); assay: Inhibition of SYK at 5 uM
# [19] = test system: Mus musculus; assay: Toxicity in Swiss Webster mouse assessed as lymphocyte count at 10 mg/kg, ip daily for 7 days measured after 7 days; type: organism-based; design: dose 10 mg/kg, route intraperitoneal; details: in vivo, 168 h
# [20] = biological target: Ribosomal protein S6 kinase beta-1 (Homo sapiens) (UniProt P23443); assay: Inhibition of p70S6K at 5 uM
# [21] = test system: Mus musculus; assay: Toxicity in Swiss Webster mouse assessed as Na+ level at 10 mg/kg, ip daily for 7 days measured after 7 days; type: organism-based; design: dose 10 mg/kg, route intraperitoneal; details: in vivo, 168 h
# [22] = biological target: Tyrosine-protein kinase Lyn (Homo sapiens) (UniProt P07948); assay: Inhibition of LYN at 5 uM
# [23] = test system: Mus musculus; assay: Toxicity in Swiss-Webster mouse at 50 mg/kg, ip daily for 5 days; type: organism-based; design: dose 50 mg/kg, route intraperitoneal; details: in vivo, 120 h
# [24] = test system: Mus musculus; assay: Toxicity in Swiss Webster mouse assessed as glucose level at 50 mg/kg, ip daily for 7 days measured after 7 days; type: organism-based; design: dose 50 mg/kg, route intraperitoneal; details: in vivo, 168 h
# [25] = biological target: Vascular endothelial growth factor receptor 2 (Homo sapiens) (UniProt P35968); assay: Inhibition of KDR at 5 uM
# [26] = biological target: Tyrosine-protein kinase BTK (Homo sapiens) (UniProt Q06187); assay: Inhibition of BTK at 5 uM
# [27] = biological target: Ribosomal protein S6 kinase alpha-5 (Homo sapiens) (UniProt O75582); assay: Inhibition of MSK1 at 5 uM
# [28] = biological target: Protein kinase C beta type (Homo sapiens) (UniProt P05771); assay: Inhibition of PKCbeta2 at 5 uM
# [29] = test system: Mus musculus; assay: Toxicity in Swiss Webster mouse assessed as amylase level at 10 mg/kg, ip daily for 7 days measured after 7 days; type: organism-based; design: dose 10 mg/kg, route intraperitoneal; details: in vivo, 168 h
# [30] = biological target: RAC-alpha serine/threonine-protein kinase (Homo sapiens) (UniProt P31749); assay: Inhibition of AKT1 at 5 uM
# [31] = biological target: Mitogen-activated protein kinase kinase kinase kinase 4 (Homo sapiens) (UniProt O95819); assay: Inhibition of HGK at 5 uM
# [32] = test system: Mus musculus; assay: Toxicity in Swiss Webster mouse assessed as white blood cell count at 50 mg/kg, ip daily for 7 days measured after 7 days; type: organism-based; design: dose 50 mg/kg, route intraperitoneal; details: in vivo, 168 h
# Procedure, shortened: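 Six-week-old female Swiss Webster mice (about 25 g) received intraperitoneal injections daily for 7 days. Doses were 3, 10 or 50 mg/kg, with a vehicle group (30% PEG-400, 5% Tween-80, 65% DMSO). Values are reported as ranges per group.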
# [33] = biological target: Mitogen-activated protein kinase 14 (Homo sapiens) (UniProt Q16539); assay: Inhibition of p38alpha at 5 uM
# [34] = biological target: MAP kinase-activated protein kinase 5 (Homo sapiens) (UniProt Q8IW41); assay: Inhibition of PRAK at 5 uM
# [35] = test system: Mus musculus; assay: Toxicity in Swiss Webster mouse assessed as Na+ level at 3 mg/kg, ip daily for 7 days measured after 7 days; type: organism-based; design: dose 3 mg/kg, route intraperitoneal; details: in vivo, 168 h
# [36] = test system: Mus musculus; assay: Toxicity in Swiss Webster mouse assessed as K+ level at 10 mg/kg, ip daily for 7 days measured after 7 days; type: organism-based; design: dose 10 mg/kg, route intraperitoneal; details: in vivo, 168 h
# [37] = test system: Mus musculus; assay: Toxicity in Swiss Webster mouse assessed as K+ level at 50 mg/kg, ip daily for 7 days measured after 7 days; type: organism-based; design: dose 50 mg/kg, route intraperitoneal; details: in vivo, 168 h
# [38] = Antitumor activity against mouse JC cells xenografted BALB/c mouse assessed as tumor growth inhibition at 50 mg/kg, ip for 5 days per week; type: functional; design: scale not given: the % may be the effect or the level left; details: route intraperitoneal
# Procedure, shortened: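 Syngeneic model: female Balb/c mice were implanted subcutaneously with 1 × 10⁶ JC murine mammary adenocarcinoma cells in PBS. Once tumors were palpable, mice were randomized into groups. They received intraperitoneal injections once daily, five days per week, of either vehicle (50% DMSO : 50% PBS) or 50 mg/kg. Tumor volume was taken as (L × W²)/2. n = 5 mice per group; mean ± standard error.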
# [39] = test system: Mus musculus; assay: Toxicity in Swiss Webster mouse assessed as phosphate level at 10 mg/kg, ip daily for 7 days measured after 7 days; type: organism-based; design: dose 10 mg/kg, route intraperitoneal; details: in vivo, 168 h
# [40] = biological target: Mitogen-activated protein kinase 9 (Homo sapiens) (UniProt P45984); assay: Inhibition of JNK2 at 5 uM
# [41] = biological target: Insulin-like growth factor 1 receptor (Homo sapiens) (UniProt P08069); assay: Inhibition of IGF1R at 5 uM
# [42] = biological target: RAC-beta serine/threonine-protein kinase (Homo sapiens) (UniProt P31751); assay: Inhibition of AKT2 at 5 uM
# [43] = test system: Mus musculus; assay: Toxicity in Swiss Webster mouse assessed as phosphate level at 50 mg/kg, ip daily for 7 days measured after 7 days; type: organism-based; design: dose 50 mg/kg, route intraperitoneal; details: in vivo, 168 h
# [44] = biological target: Epidermal growth factor receptor (Homo sapiens) (UniProt P00533); assay: Inhibition of EGFR at 5 uM
# Chain of Protein kinase C beta type (Homo sapiens) (P05771 2-671 limits assumed): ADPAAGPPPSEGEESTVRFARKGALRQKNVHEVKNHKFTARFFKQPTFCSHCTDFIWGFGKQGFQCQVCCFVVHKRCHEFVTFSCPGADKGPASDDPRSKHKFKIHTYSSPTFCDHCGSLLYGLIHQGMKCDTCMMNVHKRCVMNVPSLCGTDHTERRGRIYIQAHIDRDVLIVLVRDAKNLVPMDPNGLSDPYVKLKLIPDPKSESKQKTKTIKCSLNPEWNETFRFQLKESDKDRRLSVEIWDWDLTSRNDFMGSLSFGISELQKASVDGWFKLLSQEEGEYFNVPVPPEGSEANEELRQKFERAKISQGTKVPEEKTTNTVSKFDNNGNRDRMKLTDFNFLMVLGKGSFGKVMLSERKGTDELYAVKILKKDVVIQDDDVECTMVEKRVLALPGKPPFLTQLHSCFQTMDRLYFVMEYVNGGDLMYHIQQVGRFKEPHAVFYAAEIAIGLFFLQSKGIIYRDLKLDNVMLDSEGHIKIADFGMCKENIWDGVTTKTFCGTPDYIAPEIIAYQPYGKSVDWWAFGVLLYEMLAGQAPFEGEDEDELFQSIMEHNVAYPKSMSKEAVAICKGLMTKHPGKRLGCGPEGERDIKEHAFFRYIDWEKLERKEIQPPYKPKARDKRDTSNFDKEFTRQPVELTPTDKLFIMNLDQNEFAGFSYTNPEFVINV
# Chain of Mitogen-activated protein kinase 3 (Homo sapiens) (P27361 whole entry): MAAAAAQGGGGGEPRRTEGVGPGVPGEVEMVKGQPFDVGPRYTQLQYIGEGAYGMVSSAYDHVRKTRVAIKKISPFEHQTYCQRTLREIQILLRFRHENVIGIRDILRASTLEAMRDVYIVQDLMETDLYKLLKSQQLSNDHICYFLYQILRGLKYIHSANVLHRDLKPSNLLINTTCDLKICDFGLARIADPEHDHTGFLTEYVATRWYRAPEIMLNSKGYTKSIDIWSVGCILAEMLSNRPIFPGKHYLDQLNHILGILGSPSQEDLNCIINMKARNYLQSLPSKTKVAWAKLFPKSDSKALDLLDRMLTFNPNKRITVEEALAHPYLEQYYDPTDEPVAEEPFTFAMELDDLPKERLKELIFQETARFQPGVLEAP
# Chain of Tyrosine-protein kinase Lyn (Homo sapiens) (P07948 2-512 limits assumed): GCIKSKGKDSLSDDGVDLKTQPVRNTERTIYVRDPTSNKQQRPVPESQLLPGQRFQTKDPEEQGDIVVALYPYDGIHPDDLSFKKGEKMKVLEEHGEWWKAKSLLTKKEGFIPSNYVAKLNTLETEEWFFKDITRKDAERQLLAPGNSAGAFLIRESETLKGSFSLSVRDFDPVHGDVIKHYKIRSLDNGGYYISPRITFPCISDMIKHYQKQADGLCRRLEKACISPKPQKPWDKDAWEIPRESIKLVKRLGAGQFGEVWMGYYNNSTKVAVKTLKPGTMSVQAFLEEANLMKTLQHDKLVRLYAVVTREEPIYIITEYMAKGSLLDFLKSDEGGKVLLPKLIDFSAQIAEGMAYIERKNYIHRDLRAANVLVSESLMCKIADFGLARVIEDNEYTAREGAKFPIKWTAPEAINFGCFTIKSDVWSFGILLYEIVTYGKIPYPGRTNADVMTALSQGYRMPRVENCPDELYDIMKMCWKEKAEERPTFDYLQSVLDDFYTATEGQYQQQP
# Chain of Mitogen-activated protein kinase kinase kinase kinase 4 (Homo sapiens) (O95819 2-1239 limits assumed): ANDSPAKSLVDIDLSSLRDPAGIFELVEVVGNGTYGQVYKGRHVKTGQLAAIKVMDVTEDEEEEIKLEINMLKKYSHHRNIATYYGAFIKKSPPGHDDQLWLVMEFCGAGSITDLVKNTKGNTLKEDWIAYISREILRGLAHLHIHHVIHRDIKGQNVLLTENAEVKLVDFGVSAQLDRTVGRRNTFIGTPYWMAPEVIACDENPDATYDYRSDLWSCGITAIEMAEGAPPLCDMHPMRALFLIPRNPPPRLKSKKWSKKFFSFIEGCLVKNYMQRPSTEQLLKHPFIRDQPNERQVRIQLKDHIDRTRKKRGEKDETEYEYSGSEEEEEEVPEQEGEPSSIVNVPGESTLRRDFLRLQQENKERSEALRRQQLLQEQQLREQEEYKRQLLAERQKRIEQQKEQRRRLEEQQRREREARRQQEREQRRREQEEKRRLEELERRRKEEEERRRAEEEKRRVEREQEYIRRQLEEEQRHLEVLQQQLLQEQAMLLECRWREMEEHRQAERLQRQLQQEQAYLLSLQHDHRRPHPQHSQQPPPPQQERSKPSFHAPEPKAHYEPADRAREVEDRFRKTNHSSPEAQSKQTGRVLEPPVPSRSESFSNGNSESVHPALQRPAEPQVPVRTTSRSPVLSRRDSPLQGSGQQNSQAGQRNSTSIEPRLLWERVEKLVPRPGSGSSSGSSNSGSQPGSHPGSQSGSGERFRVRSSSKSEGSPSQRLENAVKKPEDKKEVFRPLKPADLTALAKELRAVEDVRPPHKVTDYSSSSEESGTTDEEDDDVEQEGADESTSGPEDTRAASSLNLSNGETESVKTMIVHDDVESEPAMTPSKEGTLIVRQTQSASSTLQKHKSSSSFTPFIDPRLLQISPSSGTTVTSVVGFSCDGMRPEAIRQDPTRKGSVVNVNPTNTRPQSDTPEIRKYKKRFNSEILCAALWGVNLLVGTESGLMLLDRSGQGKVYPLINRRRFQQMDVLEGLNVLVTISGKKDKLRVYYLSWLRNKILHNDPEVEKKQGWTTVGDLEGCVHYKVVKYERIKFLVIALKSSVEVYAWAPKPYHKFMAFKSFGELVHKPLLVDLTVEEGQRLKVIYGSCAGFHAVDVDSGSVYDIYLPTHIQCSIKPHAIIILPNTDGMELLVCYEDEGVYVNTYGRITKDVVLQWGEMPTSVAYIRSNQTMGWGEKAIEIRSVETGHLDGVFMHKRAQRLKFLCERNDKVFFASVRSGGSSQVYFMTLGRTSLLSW
# Chain of Cytoplasmic tyrosine-protein kinase BMX (Homo sapiens) (P51813 whole entry): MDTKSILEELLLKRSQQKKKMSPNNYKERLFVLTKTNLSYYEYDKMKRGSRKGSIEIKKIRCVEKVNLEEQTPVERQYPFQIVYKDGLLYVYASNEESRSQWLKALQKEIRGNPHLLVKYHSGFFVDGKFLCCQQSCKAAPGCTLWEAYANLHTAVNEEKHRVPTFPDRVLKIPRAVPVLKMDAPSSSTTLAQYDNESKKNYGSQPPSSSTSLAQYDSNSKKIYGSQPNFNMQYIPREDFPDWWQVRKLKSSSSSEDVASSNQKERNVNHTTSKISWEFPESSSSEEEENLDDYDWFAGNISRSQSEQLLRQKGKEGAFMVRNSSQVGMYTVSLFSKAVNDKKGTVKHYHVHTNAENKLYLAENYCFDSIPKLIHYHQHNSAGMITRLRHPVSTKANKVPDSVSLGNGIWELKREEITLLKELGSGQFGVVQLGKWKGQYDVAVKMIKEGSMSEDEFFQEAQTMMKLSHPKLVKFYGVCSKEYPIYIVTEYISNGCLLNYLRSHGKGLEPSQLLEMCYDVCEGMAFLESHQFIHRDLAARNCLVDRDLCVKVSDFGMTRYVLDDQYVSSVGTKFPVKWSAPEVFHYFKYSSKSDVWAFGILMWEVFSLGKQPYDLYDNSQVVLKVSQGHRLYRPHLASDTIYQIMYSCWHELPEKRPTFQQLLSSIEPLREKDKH
# Chain of Ribosomal protein S6 kinase beta-1 (Homo sapiens) (P23443 whole entry, looked up): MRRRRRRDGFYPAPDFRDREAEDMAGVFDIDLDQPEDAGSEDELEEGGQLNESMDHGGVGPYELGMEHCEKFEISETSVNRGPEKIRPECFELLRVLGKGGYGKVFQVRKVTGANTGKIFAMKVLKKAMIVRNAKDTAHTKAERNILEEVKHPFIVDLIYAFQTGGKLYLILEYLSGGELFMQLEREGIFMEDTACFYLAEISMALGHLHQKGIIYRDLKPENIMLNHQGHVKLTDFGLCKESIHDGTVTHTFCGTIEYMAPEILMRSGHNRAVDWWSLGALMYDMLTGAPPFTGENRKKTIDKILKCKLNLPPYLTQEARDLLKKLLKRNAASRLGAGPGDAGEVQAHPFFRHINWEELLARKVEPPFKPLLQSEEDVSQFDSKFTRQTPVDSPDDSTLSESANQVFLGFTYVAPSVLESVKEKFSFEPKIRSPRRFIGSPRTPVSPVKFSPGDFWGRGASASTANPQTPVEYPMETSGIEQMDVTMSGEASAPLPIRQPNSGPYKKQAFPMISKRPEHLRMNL
# Chain of Ribosomal protein S6 kinase alpha-5 (Homo sapiens) (O75582 whole entry, looked up): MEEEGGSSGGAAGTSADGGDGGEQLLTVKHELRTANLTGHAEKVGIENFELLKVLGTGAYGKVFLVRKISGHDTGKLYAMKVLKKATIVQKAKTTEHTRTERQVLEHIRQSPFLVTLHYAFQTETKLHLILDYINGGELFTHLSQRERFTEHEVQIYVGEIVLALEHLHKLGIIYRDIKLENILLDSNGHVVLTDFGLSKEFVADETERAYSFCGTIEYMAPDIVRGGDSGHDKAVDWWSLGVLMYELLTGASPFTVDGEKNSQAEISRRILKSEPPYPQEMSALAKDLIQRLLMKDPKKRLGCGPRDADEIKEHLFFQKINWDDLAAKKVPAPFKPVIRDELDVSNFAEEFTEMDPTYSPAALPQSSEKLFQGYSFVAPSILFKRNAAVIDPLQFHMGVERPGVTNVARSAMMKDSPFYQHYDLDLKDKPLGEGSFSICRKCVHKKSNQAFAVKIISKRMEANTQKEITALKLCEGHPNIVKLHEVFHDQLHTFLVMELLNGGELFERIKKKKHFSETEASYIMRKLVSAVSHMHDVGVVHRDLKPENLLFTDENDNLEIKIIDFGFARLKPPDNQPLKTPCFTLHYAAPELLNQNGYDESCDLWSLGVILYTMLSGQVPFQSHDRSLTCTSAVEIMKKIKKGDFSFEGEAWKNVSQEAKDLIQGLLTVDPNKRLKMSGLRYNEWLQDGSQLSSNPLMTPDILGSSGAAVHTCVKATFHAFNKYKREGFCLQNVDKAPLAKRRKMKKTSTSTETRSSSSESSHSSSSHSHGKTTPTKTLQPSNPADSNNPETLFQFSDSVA
smiles,measurement,setting,value
CCCOc1ccc(/C=C2\SC(=O)NC2=O)cc1,inhibition,[1],10%
same,inhibition,[2],9%
same,Activity,[3],0.2 mg/dL
same,inhibition,[4],-2%
same,inhibition,[5],1%
same,inhibition,[6],5%
same,inhibition,[7],10%
same,Activity,[8],37 U/L
same,Activity,[9],0.08 ×10⁹ /L
same,inhibition,[10],5%
same,inhibition,[11],3%
same,inhibition,[12],1%
same,inhibition,[13],7%
same,Activity,[14],12.2 g/dL
same,inhibition,[15],6%
same,Activity,[16],3.61 ×10⁹ /L
same,Activity,[17],5.1 mg/dL
same,inhibition,[18],-3%
same,Activity,[19],3.94 ×10⁹ /L
same,inhibition,[20],8%
same,Activity,[21],144 mmol/L
same,inhibition,[22],8%
same,Activity,[23],Non-toxic
same,Activity,[24],136 mg/dL
same,inhibition,[25],-4%
same,inhibition,[26],7%
same,inhibition,[27],-1%
same,inhibition,[28],-1%
same,Activity,[29],816 U/L
same,inhibition,[30],6%
same,inhibition,[31],9%
same,Activity,[32],3.65 ×10⁹ /L
same,inhibition,[33],0%
same,inhibition,[34],4%
same,Activity,[35],150 mmol/L
same,Activity,[36],7.2 mmol/L
same,Activity,[37],6.3 mmol/L
same,Activity,[38],50%
same,Activity,[39],5.7 mg/dL
same,inhibition,[40],14%
same,inhibition,[41],-1%
same,inhibition,[42],-1%
same,Activity,[43],5.5 mg/dL
same,inhibition,[44],-3%
